ADAM17 inh: inhibits human ADAM17; P78536; recombinant ADAM17, EDANS/DABCYL FRET peptide cleavage; inhibition, % at 6.95 µM; 370,000 tested, 0.83% active;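 active = inhibition above the mean of compounds lying between control limits plus 3 SD, set per campaign, cut at about 8.5% in these data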
SENP1 inh: blocks the human SENP1 SUMO protease catalytic domain; Q9P0U3; recombinant SENP1 catalytic domain, CyPet-SUMO1-YPet FRET cleavage; inhibition, % at 10 µM; 360,000 tested, 0.21% active; AID 624204;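 active = inhibition at least 30% at 10 µM, raw YFP signal under a set limit, fluorescence ratio 0.5 to 1.5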
Target sequence (Q9P0U3 419-644 limits assumed): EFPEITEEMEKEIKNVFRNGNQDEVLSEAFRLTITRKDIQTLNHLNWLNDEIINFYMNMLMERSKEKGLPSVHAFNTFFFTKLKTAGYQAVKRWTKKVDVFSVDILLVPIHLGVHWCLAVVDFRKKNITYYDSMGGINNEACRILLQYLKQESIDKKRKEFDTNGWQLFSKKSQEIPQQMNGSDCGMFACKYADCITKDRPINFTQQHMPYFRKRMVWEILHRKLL
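System: Recombinant human SENP1 catalytic domain, His6-tagged | Incubation: Enzyme reaction for 50 min at room temperature, dark | Medium: Tris pH 8 with BME, BSA, NP40 and catalase | Also added: 25 nM SUMO1 FRET substrate | Compound: 10 µM single point, 0.5% DMSO | Measured by: FRET fluorescence in CFP and YFP emission channels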
FAS-TE inh: FAS thioesterase (human) inhibition; P49327; recombinant FAS-TE, OMFH fluorogenic substrate, fluorescence endpoint; inhibition, % at 15 µM; 360,000 tested, 0.67% active; AID 602261;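 active = compounds whose normalised, plate-corrected inhibition of enzyme fluorescence in the single-dose primary screen is 50% or more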
ADAM10 inh: ADAM10 inhibition, QFRET primary screen. O14672. recombinant ADAM10, EDANS/DABCYL FRET peptide cleavage, 3 h. inhibition, % at 7 µM. 370,000 tested, 0.62% active;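 active = inhibition above a per-campaign cutoff equal to the mean of compounds falling between control-based bounds plus 3 SD, cut at about 20% in these data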
ADAM10 confirm: human ADAM10 inhibition, confirmation. shares compounds with ADAM10 inh. ADAM10 QFRET peptide cleavage, EDANS fluorescence. inhibition, % at 6.95 µM. 2,100 tested, 1% active;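 active = inhibition above about 20% chosen separately for each screening run, limit read from the data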
ADAM17 ctr: ADAM17 inhibition, counter-screen for ADAM10 exosite hits | AID 743214 | 2,100 tested, 0.5% active | shares compounds with ADAM10 inh | inhibition, % at 6.95 µM | ADAM17 QFRET peptide cleavage, EDANS fluorescence;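 active = mean triplicate inhibition above the solvent-only control wells' mean plus 3 SD, cut at about 12% in these data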
Hits are given with their value; 0 = inactive; - = no result given. Rows were chosen to be rich in hits. Some 1.9% of all compounds tested hit in one or more screens of this group.

SMILES	ADAM17 inh	SENP1 inh	FAS-TE inh	ADAM10 inh	ADAM10 confirm	ADAM17 ctr
O=C(Nc1ccon1)c1ccc(N2CCCCC2)c([N+](=O)[O-])c1	0	0	0	0	-	-
CC1(C(=O)NCc2cccc3ccccc23)CCN1Cc1ccccc1OC(F)F (configuration not stated)	0	0	0	20.9	0	0
C[C@@H](CO)N(Cc1cn(Cc2ccccc2)nn1)S(=O)(=O)c1ccccc1Br	0	-	-	0	-	-
O=C(NCCO)Nc1ccc2nsnc2c1	0	0	0	0	-	-
CN(C)S(=O)(=O)c1cccc(NC(=O)COC(=O)CCSc2ccc(Cl)cc2)c1	0	0	0	21.0	0	0
COc1ccc(CNC(=O)c2cccc(S(=O)(=O)N3CCN(c4ccc(F)cc4)CC3)c2)cc1	0	0	0	21.7	0	0
COc1ccc(C2=NOC(C(=O)Nc3ccc4c(c3)OCO4)C2)cc1 (configuration not stated)	0	0	0	22.1	0	0
Cc1nc(-c2cccc(NS(=O)(=O)c3ccc4ccccc4c3)c2)cs1	0	0	0	25.9	0	0
O=C(Cc1cccc2ccccc12)Nc1cc(Cl)ccc1C(=O)O	0	0	0	22.9	0	0
C=CCN(C)CC#Cc1ccccc1C	0	-	-	0	-	-
CC(=O)N[C@H]1C[C@@H]2O[C@H](CO)CC[C@@H]2O[C@@H]1CCc1ccc(-c2ccc(F)cc2)cc1	0	-	-	0	-	-
CC(C)CC(NS(=O)(=O)OCC(Cl)(Cl)Cl)c1ccccc1 (configuration not stated)	0	0	0	20.4	0	0
O=[N+]([O-])c1cc(S(=O)(=O)N2CCCC2)ccc1NCCCN1CCOCC1	0	0	0	0	-	-
O=C(NC1CCCc2ccccc21)c1cccc(S(=O)(=O)N2CCN(c3ccccc3)CC2)c1 (configuration not stated)	9.5	0	0	20.1	0	0
COc1ccccc1OC(C)C(=O)Nc1nc(-c2ccc(S(=O)(=O)N3CCOCC3)cc2)cs1 (configuration not stated)	0	0	0	21.1	0	0
OC(CSc1c(Cl)cccc1Cl)CN1CCN(c2ccc(F)cc2)CC1 (configuration not stated)	11.4	0	0	20.9	0	0
COc1ccc(-c2noc(C3CCCN(C(=O)NC4CCC(C)CC4)C3)n2)cc1 (configuration not stated)	0	-	-	0	-	-
C[C@@H]1CCCCO[C@@H](CN(C)C(=O)Nc2ccc(C(F)(F)F)cc2)[C@@H](C)CN([C@H](C)CO)C(=O)c2cc(NS(=O)(=O)c3ccc(Cl)cc3)ccc2O1	15.8	-	-	44.7	0	0
COc1cc(C=Nn2c(-c3ccc(F)cc3)n[nH]c2=S)ccc1OCc1ccccc1	0	-	-	0	-	-
O=C1C(=O)N(C2CCCC2)C(=O)N1Cc1c(F)cccc1Cl	0	0	0	20.7	0	0
NNC(=O)c1cccc(COc2ccccc2Br)c1	0	0	0	24.0	0	0
CCOC(=O)C1=NOC(C(C)=O)(C(=O)Nc2cc(C)cc(C)c2)C1 (configuration not stated)	0	-	-	0	-	-
Cc1ccc2nc3c(c(N)c2c1)CCN3c1ccccc1	0	0	0	0	-	-
O=C(CCn1nnc(-c2cccs2)n1)NCc1ccco1	0	-	-	0	-	-
C(=C\c1ccccc1)/C=N/Nc1nc2ccccc2s1	0	0	0	26.1	23.3	0
SMILES	ADAM17 inh	SENP1 inh	FAS-TE inh	ADAM10 inh	ADAM10 confirm	ADAM17 ctr
Cc1cc(C)n(CC(O)Cn2c3ccc(Br)cc3c3cc(Br)ccc32)c(=O)n1 (configuration not stated)	0	0	0	20.2	0	0
CCOC(=O)c1c(N)sc2c(OCC)c(Br)ccc12	0	0	0	22.7	0	0
COc1ccc(-n2c(=S)[nH]c3cc(C(=O)NCc4cccnc4)ccc3c2=O)c(OC)c1	0	0	0	0	-	-
Cc1cccc(N2CCN(S(=O)(=O)c3ccc4c(c3)NC(=O)CS4)CC2)c1C	0	0	0	23.2	0	0
C/C(=N\Nc1ccc([N+](=O)[O-])cc1)c1ccc(N)cc1	0	0	0	0	-	-
COc1cc(/C=C2\SC(=S)N(CCC(=O)Nc3cccc(O)c3)C2=O)cc(OC)c1OC	0	0	0	20.8	0	0
O=C(CCc1nc(-c2ccccc2F)no1)NCCc1ccc(F)cc1	0	-	-	0	-	-
C#CCn1c(S(=O)(=O)Cc2ccc(C)cc2)nc(-c2ccccc2)c1-c1ccccc1	0	0	0	22.8	0	0
O/N=C/c1cc(Cl)ccc1OCc1ccccc1Cl	0	0	0	23.1	0	0
COC(=O)[C@]12C[C@H](CC(=O)N3CCCC3)C(=O)N(Cc3ccc(Cl)cc3Cl)C1=C[C@H](COCc1ccccc1)O[C@@H]2C	0	-	-	0	-	-
CCOC(=O)C1=CCN(S(=O)(=O)c2ccc(C)cc2)C1c1cccc2ccccc12 (configuration not stated)	0	0	0	0	-	-
c1ccc(CNC2CCC23CCC(c2ccccc2)CC3)cc1 (configuration not stated)	0	-	-	0	-	-
O=C(NCCOc1ccccc1)c1cccc(S(=O)(=O)N2CCN(Cc3ccccc3)CC2)c1	0	0	0	23.9	0	0
CCOC(=O)[C@]12CCCCC/C=C\1N(Cc1ccc(OC)cc1)C(=O)[C@H]2CC(=O)NCc1cccs1	0	-	-	0	-	-
Cc1ccc2c(c1)C(CS(=O)(=O)NCC(C)C)NC2 (configuration not stated)	0	-	-	0	-	-
COc1ccccc1/C=C1\SC(=S)N(CCC(=O)Nc2cccc(O)c2)C1=O	0	0	0	22.8	0	0
O=C(CNCc1ccccc1Cl)Nc1cc(S(=O)(=O)N2CCOCC2)ccc1Cl	0	0	0	0	-	-
C[C@@H]1CN([C@@H](C)CO)S(=O)(=O)c2ccc(Br)cc2O[C@H]1CN(C)C(=O)Nc1ccc(C(F)(F)F)cc1	0	0	0	21.5	0	0
CC(C)(C)Nc1scc(-c2ccccc2)[n+]1-c1ccccc1	0	0	0	42.1	0	0
COc1ccc(-c2cccc(NS(=O)(=O)c3cc([N+](=O)[O-])c(C)c([N+](=O)[O-])c3)c2)nn1	0	0	0	0	-	-
Cc1cccc(CCNC(=O)CCc2nc(-c3ccccc3F)no2)c1	0	0	0	20.5	0	0
O=[N+]([O-])c1ccc(-c2nc(-c3cccs3)c(-c3cccs3)[nH]2)cc1	14.7	0	0	23.7	25.6	11.6
